In ChEMBL document CHEMBL1128448, “Synthesis and antifungal activity of new azole derivatives containing an N-acylmorpholine ring” (1995):
In brackets after ≈: the same amount, converted by molar mass.

Columns and labels:
Candida albicans [1] = assay: In vivo evaluation of minimum inhibitory concentration against Candida albicans 406; format: functional; details: Candida albicans; read-out: MIC
How it was run: (§1)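 Broth macrodilution MIC following NCCLS M27-P, in RPMI-1640 buffered with 0.165 M MOPS. Fluconazole was dissolved in water and other drugs in DMSO. C. parapsilosis ATCC 22019 served as the reference strain in every run. MIC was the lowest concentration giving turbidity at or below the 80% inhibition standard.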

Pichia kudriavzevii = assay: In vitro evaluation of minimum inhibitory concentration against Candida krusei 70; format: functional; details: Pichia kudriavzevii; read-out: MIC
How it was run: (§2)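 Stocks are 800 μg/mL in 50% ethanol. Each plate gets 10 μL of inoculum at 10^5 cfu/mL. Incubation at 25 °C, 48 h for yeasts and 120 h for dermatophytes and molds. Organisms are ATCC strains or clinical isolates.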

Trichophyton rubrum = assay: In vitro evaluation of minimum inhibitory concentration against Trichophyton rubrum 90; format: functional; details: Trichophyton rubrum; read-out: MIC; how it was run: as §2
Mus sp. [2] = assay: In vivo evaluation of % survival rate after peroral administration on 7th day at dose 1 mg/kg; format: functional; details: Mus sp., po
Aspergillus flavus = assay: In vitro evaluation of minimum inhibitory concentration against Aspergillus flavus 19; format: functional; details: Aspergillus flavus; read-out: MIC; how it was run: as §2
Trichophyton benhamiae = assay: In vitro evaluation of minimum inhibitory concentration against Trichophyton mentagrophytes 23; format: functional, Arthroderma benhamiae; details: Trichophyton benhamiae; read-out: MIC; how it was run: as §2
Nannizzia gypsea = assay: In vitro evaluation of minimum inhibitory concentration against Microsporum gypseum 22; format: functional; details: Nannizzia gypsea; read-out: MIC; how it was run: as §2
Rhodotorula mucilaginosa = assay: In vitro evaluation of minimum inhibitory concentration against Rhodotorula rubra 16; format: functional; details: Rhodotorula mucilaginosa; read-out: MIC; how it was run: as §2
Candida tropicalis = assay: In vitro evaluation of minimum inhibitory concentration against Candida tropicalis 2.11; format: functional; details: Candida tropicalis; read-out: MIC; how it was run: as §2
Candida albicans [3] = assay: In vitro evaluation of minimum inhibitory concentration against Candida albicans 76; format: functional; details: Candida albicans; read-out: MIC; how it was run: as §2
Kluyveromyces marxianus = assay: In vivo Evaluation of minimum inhibitory concentration against Candida pseudotropicalis 13; format: functional; details: Kluyveromyces marxianus; in the assay text read “In vitro” for “In vivo”; read-out: MIC; how it was run: as §2
Candida parapsilosis = assay: In vitro evaluation of minimum inhibitory concentration against Candida parapsilosis 61; format: functional; details: Lodderomyces parapsilosis; read-out: MIC; how it was run: as §2
Mus sp. [4] = assay: In vivo evaluation of % survival rate after peroral administration on 5th day at dose 1 mg/kg; format: functional; details: Mus sp., po
Aspergillus niger = assay: In vitro evaluation of minimum inhibitory concentration against Aspergillus niger 18; format: functional; details: Aspergillus niger; read-out: MIC; how it was run: as §2
Microsporum canis = assay: In vitro evaluation of minimum inhibitory concentration against Microsporum canis 47; format: functional; details: Microsporum canis; read-out: MIC; how it was run: as §2
Nakaseomyces glabratus = assay: In vitro evaluation of minimum inhibitory concentration against Torulopsis glabrata 78; format: functional; details: Nakaseomyces glabratus; read-out: MIC; how it was run: as §2
Candida albicans [5] = assay: In vivo evaluation of minimum inhibitory concentration against Candida albicans 60; format: functional; details: Candida albicans; read-out: MIC; how it was run: as §1
Mus sp. [6] = assay: In vivo evaluation of % survival rate after peroral administration on 9th day at dose 1 mg/kg; format: functional; details: Mus sp., po
[7] = tested on: Meyerozyma guilliermondii; assay: In vitro evaluation of minimum inhibitory concentration against Candida guilliermondii 26; format: functional; details: Meyerozyma guilliermondii; read-out: MIC; how it was run: as §2
Mus sp. [8] = assay: In vivo evaluation of % survival rate after peroral administration on 3rd day at dose 1 mg/kg; format: functional; details: Mus sp., po
Aspergillus fumigatus = assay: In vitro evaluation of minimum inhibitory concentration against Aspergillus fumigatus 33; format: functional; details: Aspergillus fumigatus; read-out: MIC; how it was run: as §2

Structure (SMILES): C[C@H]1N(C(=O)c2ccc(OCC(F)(F)C(F)F)cc2)C[C@H](O)O[C@@]1(Cn1cncn1)c1ccc(F)cc1F (racemic)
- MIC (Candida albicans [1]): 1.25 µg/mL (≈ 2.3 µM)
- MIC (Pichia kudriavzevii): > 80 µg/mL
- MIC (Trichophyton rubrum): > 80 µg/mL
- survival at 1 mg/kg (Mus sp. [2]): 0%
- MIC (Aspergillus flavus): > 80 µg/mL
- MIC (Trichophyton benhamiae): > 80 µg/mL
- MIC (Nannizzia gypsea): > 80 µg/mL
- MIC (Rhodotorula mucilaginosa): > 80 µg/mL
- MIC (Candida tropicalis): 80 µg/mL (≈ 147 µM)
- MIC (Candida albicans [3]): 80 µg/mL (≈ 147 µM)
- MIC (Kluyveromyces marxianus): 0.63 µg/mL (≈ 1.16 µM)
- MIC (Candida parapsilosis): 10 µg/mL (≈ 18.4 µM)
- survival at 1 mg/kg (Mus sp. [4]): 50%
- MIC (Aspergillus niger): > 80 µg/mL
- MIC (Microsporum canis): > 80 µg/mL
- MIC (Nakaseomyces glabratus): > 80 µg/mL
- MIC (Candida albicans [5]): 5 µg/mL (≈ 9.18 µM)
- survival at 1 mg/kg (Mus sp. [6]): 0%
- MIC [7]: 80 µg/mL (≈ 147 µM)
- survival at 1 mg/kg (Mus sp. [8]): 80%
- MIC (Aspergillus fumigatus): > 80 µg/mL
